Results on 23 compounds are retold here after ChEMBL document CHEMBL1138626, “Synthesis and biological evaluation of reversible inhibitors of IdeS, a bacterial cysteine protease and virulence determinant” (Bioorg Med Chem, 2009).

The test relates to Streptococcus pyogenes. The test is described as follows: Inhibition of Streptococcus pyogenes IdeS assessed as blockade of enzyme-mediated degradation of human polyclonal immunoglobulin G by SDS-PAGE method. The method, boiled down:
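IdeS expressed in E. coli and purified, diluted in PBS pH 7.4 (1 mg/mL), preincubated 30 min at room temperature in the dark with compound in DMSO (10 mg/mL stock, 100× excess). Human polyclonal IgG (1 mg/mL in PBS) then added, 1 h at 37 °C. Samples boiled in reducing SDS sample buffer (4% SDS, 5% 2-mercaptoethanol), cleavage read on 4–20% SDS–PAGE.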

The structures appear in SMILES notation. Activity calls are given as the source filed them. The calls are words filed in the database; no cut-off is given here.

As for `CCCC[C@@H](CN=[N+]=[N-])NS(=O)(=O)c1ccc(C)cc1`, the result was Active.
With `Cc1ccc(S(=O)(=O)N[C@@H](CCCCN)C(=O)CCl)cc1` the entry was “Active”.
For `Cc1ccc(S(=O)(=O)NC(CC=O)C(C)C)cc1` (single isomer, unassigned) the value was “Active”; for `CCCC[C@@H](CO)NS(=O)(=O)c1ccc(C)cc1`, “inactive”; for `Cc1ccc(S(=O)(=O)N[C@H](CO)CCCCNC(=O)OC(C)(C)C)cc1`, “inactive”.
In the case of `Cc1ccc(S(=O)(=O)N[C@H](CO)C(C)C)cc1`, the result was inactive.
`Cc1ccc(S(=O)(=O)N[C@@H](CCCCNC(=O)OC(C)(C)C)COS(=O)(=O)c2ccc(C)cc2)cc1`: the outcome was inactive.
On to `CCCC[C@@H](CC=O)NS(=O)(=O)c1ccc(C)cc1`, for which the outcome was Active.
In the case of `Cc1ccc(S(=O)(=O)N[C@@H](Cc2ccccc2)C(=O)CCl)cc1`, the outcome was Active.
For `Cc1ccc(S(=O)(=O)N[C@@H](CCCCNC(=O)OC(C)(C)C)CN=[N+]=[N-])cc1`, the outcome was inactive.
For `Cc1ccc(S(=O)(=O)N[C@H](CN=[N+]=[N-])C(C)C)cc1` the value was “Active”; for `Cc1ccc(S(=O)(=O)N2C[C@@H]2C(C)C)cc1` (stereo partly drawn), “inactive”.
For the compound `Cc1ccc(S(=O)(=O)N[C@H](CC=O)Cc2ccccc2)cc1`, the outcome was Active.
Regarding `CCCC[C@H]1CN1S(=O)(=O)c1ccc(C)cc1` (stereo partly drawn), the result was inactive.
For the compound `CCCC[C@@H](CC#N)NS(=O)(=O)c1ccc(C)cc1`, the outcome was Active.
With `Cc1ccc(S(=O)(=O)N[C@H](CO)CCCCN)cc1` the entry was “inactive”; with `Cc1ccc(S(=O)(=O)N[C@H](CC=O)CCCCNC(=O)OC(C)(C)C)cc1`, “Active”; with `Cc1ccc(S(=O)(=O)N[C@H](COS(=O)(=O)c2ccc(C)cc2)C(C)C)cc1`, “inactive”.
For `Cc1ccc(S(=O)(=O)N[C@H](CO)Cc2ccccc2)cc1` the value was “inactive”.
In the case of `CCCC[C@@H](COS(=O)(=O)c1ccc(C)cc1)NS(=O)(=O)c1ccc(C)cc1`, the result was inactive.
For `Cc1ccc(S(=O)(=O)N[C@@H](CCCCN)CN=[N+]=[N-])cc1` the value was “inactive”; for `Cc1ccc(S(=O)(=O)N[C@H](COS(=O)(=O)c2ccc(C)cc2)Cc2ccccc2)cc1`, “inactive”; for `Cc1ccc(S(=O)(=O)N[C@H](CN=[N+]=[N-])Cc2ccccc2)cc1`, “Active”.
